Experimental data: ChEMBL document CHEMBL1158625, “Design of 1-piperazinyl-4-arylphthalazines as potent Smoothened antagonists” (Bioorg Med Chem Lett, 2010)
Activity calls are given as the source filed them. The rule behind the calls is not given here.

Experiments:
[1] = Metabolic stability in rat liver microsome assessed as compound turnover after 30 mins; type: ADME; conditions: liver microsomes, read-out: Stability
Outline: (§1)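 Pooled human or rat liver microsomes (0.25 mg/mL), 37 °C, phosphate buffer pH 7.4, test compound 1 µM; NADPH 1 mM final; quenched at 0 or 30 min with organic solvent; unchanged parent by reversed-phase LC-MS/MS; percent turnover from peak area at 30 versus 0 min.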

[2] = Metabolic stability in human liver microsome assessed as compound turnover after 30 mins; type: ADME; conditions: liver microsomes, read-out: Stability; outline: as §1
CYP2D6 = CYP2D6 (Homo sapiens, UniProt P10635); assay: Inhibition of human CYP2D6 at 3 uM by HPLC-MS; type: ADME
CYP3A4 = CYP3A4 (Homo sapiens, UniProt P08684); assay: Inhibition of human CYP3A4 at 3 uM by HPLC-MS; type: ADME
[3] = Half life in mouse at 1 mg/kg, iv; type: ADME, organism-based; design: dose 1 mg/kg, route intravenous; conditions: in vivo
[4] = Clearance in rat at 0.5 mg/kg, iv; type: ADME, organism-based; design: dose 0.5 mg/kg, route intravenous; conditions: in vivo
[5] = Oral bioavailability in mouse at 2 mg/kg; type: ADME, organism-based; conditions: in vivo
[6] = Half life in cynomolgus monkey at 0.5 mg/kg, iv; type: ADME, organism-based, Macaca fascicularis; design: dose 0.5 mg/kg, route intravenous; conditions: in vivo
[7] = Oral bioavailability in cynomolgus monkey at 2 mg/kg; type: ADME, organism-based, Macaca fascicularis; conditions: in vivo
[8] = Volume of distribution at steady state in rat at 0.5 mg/kg, iv; type: ADME, organism-based; design: dose 0.5 mg/kg, route intravenous; conditions: in vivo, read-out: Vdss
[9] = Volume of distribution at steady state in mouse at 1 mg/kg, iv; type: ADME, organism-based; design: dose 1 mg/kg, route intravenous; conditions: in vivo, read-out: Vdss
[10] = Half life in dog at 0.5 mg/kg, iv; type: ADME, organism-based, Canis lupus familiaris; design: dose 0.5 mg/kg, route intravenous; conditions: in vivo
[11] = Half life in rat at 0.5 mg/kg, iv; type: ADME, organism-based; design: dose 0.5 mg/kg, route intravenous; conditions: in vivo
Medulloblastoma cell = assay: Antitumor activity against mouse Ptch+/- p53-/- medulloblastoma cells xenografted Harlan nu/nu mouse at 10 mg/kg, po qd administered after 8 days tumor implantation measured after 15 days; type: functional, organism-based; design: dose 10 mg/kg
Outline: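 Tumors from p53-/- Ptch+/- crossbred mice transplanted into immunocompromised mice; after 8 days animals randomized to compound 10 mg/kg QD oral or vehicle; tumor volume followed, reduction assessed day 15 versus treatment onset day 8; ten mice per group; Dunnett's method.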

[12] = Volume of distribution at steady state in cynomolgus monkey at 0.5 mg/kg, iv; type: ADME, organism-based, Macaca fascicularis; design: dose 0.5 mg/kg, route intravenous; conditions: in vivo, read-out: Vdss
[13] = Volume of distribution at steady state in dog at 0.5 mg/kg, iv; type: ADME, organism-based, Canis lupus familiaris; design: dose 0.5 mg/kg, route intravenous; conditions: in vivo, read-out: Vdss
[14] = Clearance in dog at 0.5 mg/kg, iv; type: ADME, organism-based, Canis lupus familiaris; design: dose 0.5 mg/kg, route intravenous; conditions: in vivo
Mus musculus = species on record: Mus musculus; assay: Reduction in Gli1 mRNA expression in mouse skin after 6 hrs of treatment by RT-PCR; type: functional, organism-based
Outline: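 Mouse hind flanks depilated with wax; five days later single oral dose 2, 20 or 100 mg/kg; skin harvested after 6 h; Gli1 RNA by quantitative real-time PCR normalized to RGS (Pitx2) RNA; four mice per group, two samples each; Dunnett's method; plasma levels also measured.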

[15] = Oral bioavailability in rat at 2 mg/kg; type: ADME, organism-based; conditions: in vivo
[16] = Oral bioavailability in dog at 2 mg/kg; type: ADME, organism-based, Canis lupus familiaris; conditions: in vivo
[17] = Clearance in cynomolgus monkey at 0.5 mg/kg, iv; type: ADME, organism-based, Macaca fascicularis; design: dose 0.5 mg/kg, route intravenous; conditions: in vivo
[18] = Clearance in mouse at 1 mg/kg, iv; type: ADME, organism-based; design: dose 1 mg/kg, route intravenous; conditions: in vivo
Protein smoothened = Protein smoothened (Mus musculus, UniProt P56726); assay: Inhibition of mouse SMO expressed in NIH-3T3 cells; type: cell-based, NIH3T3
Sequence of Protein smoothened (P56726 whole entry): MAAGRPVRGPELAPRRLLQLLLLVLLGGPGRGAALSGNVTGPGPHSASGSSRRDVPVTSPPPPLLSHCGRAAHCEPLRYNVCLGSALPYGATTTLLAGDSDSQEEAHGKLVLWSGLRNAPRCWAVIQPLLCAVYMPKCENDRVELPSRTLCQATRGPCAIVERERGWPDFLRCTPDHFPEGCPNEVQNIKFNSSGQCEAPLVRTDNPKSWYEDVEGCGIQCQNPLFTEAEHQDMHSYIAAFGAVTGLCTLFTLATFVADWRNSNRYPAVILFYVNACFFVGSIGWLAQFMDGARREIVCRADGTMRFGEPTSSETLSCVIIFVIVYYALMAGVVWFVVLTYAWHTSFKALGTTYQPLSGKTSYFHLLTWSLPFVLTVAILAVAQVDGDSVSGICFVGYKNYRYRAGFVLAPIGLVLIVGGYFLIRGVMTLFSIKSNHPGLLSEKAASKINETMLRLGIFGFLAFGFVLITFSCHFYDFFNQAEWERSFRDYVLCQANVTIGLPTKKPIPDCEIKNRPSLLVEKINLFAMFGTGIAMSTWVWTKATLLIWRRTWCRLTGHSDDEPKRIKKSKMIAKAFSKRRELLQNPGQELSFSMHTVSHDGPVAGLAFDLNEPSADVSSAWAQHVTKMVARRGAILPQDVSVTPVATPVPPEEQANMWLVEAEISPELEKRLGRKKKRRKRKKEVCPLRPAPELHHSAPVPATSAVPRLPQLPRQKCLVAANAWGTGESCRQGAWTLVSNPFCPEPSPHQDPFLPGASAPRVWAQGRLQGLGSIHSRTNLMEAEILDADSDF

Sequence of CYP2D6 (P10635 whole entry): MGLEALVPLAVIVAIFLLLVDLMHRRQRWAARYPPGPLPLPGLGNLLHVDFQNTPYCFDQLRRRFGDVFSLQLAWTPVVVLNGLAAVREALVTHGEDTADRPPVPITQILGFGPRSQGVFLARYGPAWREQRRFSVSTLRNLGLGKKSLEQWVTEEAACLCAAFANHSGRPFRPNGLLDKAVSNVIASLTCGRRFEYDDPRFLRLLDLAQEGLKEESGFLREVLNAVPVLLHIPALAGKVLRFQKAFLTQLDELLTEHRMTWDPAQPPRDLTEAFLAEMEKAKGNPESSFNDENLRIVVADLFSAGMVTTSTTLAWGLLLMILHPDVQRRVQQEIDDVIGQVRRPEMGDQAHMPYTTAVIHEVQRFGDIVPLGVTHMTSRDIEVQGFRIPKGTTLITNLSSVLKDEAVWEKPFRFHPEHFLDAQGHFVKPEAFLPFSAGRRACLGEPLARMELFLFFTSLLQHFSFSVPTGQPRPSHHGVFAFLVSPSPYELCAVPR
Sequence of CYP3A4 (P08684 whole entry): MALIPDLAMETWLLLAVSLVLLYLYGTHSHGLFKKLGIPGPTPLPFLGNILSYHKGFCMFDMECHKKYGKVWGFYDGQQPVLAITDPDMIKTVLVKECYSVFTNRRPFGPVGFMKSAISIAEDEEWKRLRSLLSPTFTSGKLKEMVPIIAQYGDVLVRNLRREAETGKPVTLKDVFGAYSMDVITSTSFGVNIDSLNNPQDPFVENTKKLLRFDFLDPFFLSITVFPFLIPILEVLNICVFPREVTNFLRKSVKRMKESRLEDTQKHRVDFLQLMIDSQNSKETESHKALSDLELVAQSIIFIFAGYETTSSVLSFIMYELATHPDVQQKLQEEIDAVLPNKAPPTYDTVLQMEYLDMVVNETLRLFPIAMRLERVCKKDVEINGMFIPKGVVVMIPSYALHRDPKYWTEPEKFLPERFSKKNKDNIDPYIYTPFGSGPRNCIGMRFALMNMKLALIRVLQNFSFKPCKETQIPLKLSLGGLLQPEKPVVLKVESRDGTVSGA

| metabolised at 0.5 h [1] [%] | metabolised at 0.5 h [2] [%] | inhibition at 3 µM (CYP2D6) [%] | inhibition at 3 µM (CYP3A4) [%] | Structure (SMILES) | further results |
| --- | --- | --- | --- | --- | --- |
| 55 | 56 | < 10 | < 10 | Cc1ccc(-c2nnc(N3CCN(C(=O)c4ccccc4)C[C@H]3C)c3ccccc23)cc1 |  |
| 10 | 31 |  | < 10 | O=C(c1ccccc1)N1CCN(c2nnc(-c3ccc(Cl)c(Cl)c3)c3ccccc23)CC1 |  |
| < 10 | < 10 | 43 | 40 | C[C@H]1CN(c2nnc(-c3ccc(Cl)cc3)c3ccccc23)CCN1C(=O)c1ccccc1 |  |
| 72 | 45 | < 10 | < 10 | Cc1ccc(-c2nnc(N3CCN(C(=O)c4ccccc4)CC3)c3ccccc23)cc1 |  |
| 12 | 38 | 60 | < 10 | C[C@@H]1CN(C(=O)c2ccccc2)CCN1c1nnc(-c2ccc(Cl)cc2)c2ccccc12 |  |
| 10 | 10 | 18 | < 10 | N#Cc1cccc(-c2nnc(N3CCN(C(=O)c4ccccc4)CC3)c3ccccc23)c1 |  |
| 22 | 27 | 19 | < 10 | COc1ccc(-c2nnc(N3CCN(C(=O)c4ccccc4)CC3)c3ccccc23)cc1 |  |
| 33 | 43 | 19 | < 10 | COc1cccc(-c2nnc(N3CCN(C(=O)c4ccccc4)CC3)c3ccccc23)c1 |  |
| 32 | 43 | 48 | < 10 | O=C(c1ccco1)N1CCN(c2nnc(-c3ccccc3)c3ccccc23)CC1 |  |
| 40 | 90 | 24 | < 10 | Cc1ccccc1-c1nnc(N2CCN(C(=O)c3ccccc3)CC2)c2ccccc12 |  |
| 43 | 38 | 10 | 13 | Cc1ccc(-c2nnc(N3CCN(C(=O)c4ccccc4)[C@@H](C)C3)c3ccccc23)cc1 |  |
| 12 | 19 | 11 | < 10 | O=C(c1ccccc1)N1CCN(c2nnc(-c3ccccc3)c3ccccc23)CC1 |  |
| 15 | 62 | < 10 | < 10 | O=C(c1ccccc1)N1CCN(c2nnc(-c3ccccc3Cl)c3ccccc23)CC1 |  |
| 15 | 10 | 18 | 20 | C[C@H]1CN(c2nnc(-c3ccc(F)cc3)c3ccccc23)CCN1C(=O)c1ccccc1 |  |
| 10 | 17 | 29 | < 10 | O=C(c1ccccc1)N1CCN(c2nnc(-c3ccc(F)cc3)c3ccccc23)CC1 |  |
| 10 | 20 | 24 | 16 | O=C(c1ccccc1)N1CCN(c2nnc(-c3ccc(Cl)cc3)c3ccccc23)CC1 |  |
| 10 | 10 | 29 |  | CC(=O)N1CCN(c2nnc(-c3ccccc3)c3ccccc23)CC1 |  |

More lines, now with the values behind:

| Structure (SMILES) | metabolised at 0.5 h [1] [%] | metabolised at 0.5 h [2] [%] | inhibition at 3 µM (CYP2D6) [%] | inhibition at 3 µM (CYP3A4) [%] | further results |
| --- | --- | --- | --- | --- | --- |
| C[C@H]1CN(c2nnc(-c3ccccn3)c3ccccc23)CCN1C(=O)c1ccccc1 | < 10 | < 10 | < 10 | < 10 |  |
| C[C@@H]1CN(C(=O)c2ccccc2)CCN1c1nnc(-c2ccc(N(C)C)cc2)c2ccccc12 | 82 | 59 | 26 | 90 |  |
| CC(C)c1ccc(-c2nnc(N3CCN(C(=O)c4ccccc4)C[C@H]3C)c3ccccc23)cc1 | 73 | 41 | 20 | 14 |  |
| C[C@H]1CN(c2nnc(-c3ccncc3)c3ccccc23)CCN1C(=O)c1ccccc1 | 25 | 10 | 52 | 58 |  |
| C[C@@H]1CN(C(=O)c2ccccc2)CCN1c1nnc(-c2ccc(CO)cc2)c2ccccc12 | 13 | 14 | < 10 | 15 |  |
| C[C@@H]1CN(C(=O)c2ccccc2)CCN1c1nnc(-c2ccccc2)c2ccccc12 | 39 | 44 | 47 | < 10 |  |
| C[C@@H]1CN(C(=O)c2ccccc2)CCN1c1nnc(-c2ccc(C3CC3)cc2)c2ccccc12 | 21 | 34 | < 10 | 31 |  |
| C[C@H]1CN(c2nnc(-c3cccnc3)c3ccccc23)CCN1C(=O)c1ccccc1 | 12 | 10 | < 10 | 12 |  |
| C[C@H]1CN(C(=O)c2ccccc2)CCN1c1nnc(-c2ccccc2)c2ccccc12 | 23 | < 10 |  |  |  |
| C[C@@H]1CN(C(=O)c2ccccc2)CCN1c1nnc(-c2ccc(C(C)(C)C)cc2)c2ccccc12 | 94 | 89 | 10 | 25 |  |
| C[C@@H]1CN(C(=O)c2ccccc2)CCN1c1nnc(-c2ccc(C(F)(F)F)cc2)c2ccccc12 | 11 | 13 | 15 | < 10 | half-life [3]: 3.4 h; clearance [4]: 6.83 mL/min/kg; bioavailability [5]: 65%; half-life [6]: 4.3 h; bioavailability [7]: 31%; Vd [8]: 5.07 L/kg; Vd [9]: 1.4 L/kg; half-life [10]: 10 h; half-life [11]: 9.5 h; Activity (Medulloblastoma cell): Active; Vd [12]: 2.52 L/kg; Vd [13]: 2.96 L/kg; clearance [14]: 3.33 mL/min/kg; Activity (Mus musculus): Dose-dependent effect; bioavailability [15]: 39%; bioavailability [16]: 60%; clearance [17]: 8.83 mL/min/kg; clearance [18]: 5 mL/min/kg |
| C[C@H]1CN(c2nnc(N3CC=CC=N3)c3ccccc23)CCN1C(=O)c1ccccc1 | < 10 | < 10 | 15 | < 10 |  |
| C[C@H]1CN(c2nnc(-c3ccc(C(F)(F)F)cc3)c3ccccc23)CCN1C(=O)c1ccccc1 | < 10 | < 10 | < 10 | 49 |  |
| C[C@H]1CN(c2nnc(-c3ccccc3)c3ccccc23)CCN1C(=O)c1ccccc1 | 21 | < 10 | 11 | < 10 |  |
| O=C(c1nccs1)N1CCN(c2nnc(-c3ccccc3)c3ccccc23)CC1 | 25 | 48 | 89 | < 10 |  |
| C[C@@H]1CN(C(=O)c2ccccc2)CCN1c1nnc(-c2ccc(C#N)cc2)c2ccccc12 | < 10 | < 10 | < 10 | 12 |  |
| O=C(c1cccs1)N1CCN(c2nnc(-c3ccccc3)c3ccccc23)CC1 |  |  |  |  | IC50 (Protein smoothened): 22 nM |
| C[C@@H]1CN(c2nnc(-c3ccccc3)c3ccccc23)CCN1C(=O)c1ccccc1 | 21 | 17 | < 10 | < 10 |  |
| C[C@H]1CN(c2nnc(-c3ncco3)c3ccccc23)CCN1C(=O)c1ccccc1 | 23 | 10 | 27 | < 10 |  |
